Source: PubChem BioAssay
A selection: hits, their analogues and other compounds. The true share with any hit is near 1.4%.
IDE cell activ: human IDE activators in live cells, primary screen, fluorescence polarization, HEK cells, FAbeta-B substrate; FAbeta-B cleavage; 0% vehicle, 100% cell-free pure enzyme wells; 340,000 compounds, 0.073% hits; activation, % at 5.96 µM;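 active = activation above the mean of all tested compounds plus 3 SD, set per screening campaign, cut at about 17% in these data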
Target sequence (P14735 whole entry, looked up): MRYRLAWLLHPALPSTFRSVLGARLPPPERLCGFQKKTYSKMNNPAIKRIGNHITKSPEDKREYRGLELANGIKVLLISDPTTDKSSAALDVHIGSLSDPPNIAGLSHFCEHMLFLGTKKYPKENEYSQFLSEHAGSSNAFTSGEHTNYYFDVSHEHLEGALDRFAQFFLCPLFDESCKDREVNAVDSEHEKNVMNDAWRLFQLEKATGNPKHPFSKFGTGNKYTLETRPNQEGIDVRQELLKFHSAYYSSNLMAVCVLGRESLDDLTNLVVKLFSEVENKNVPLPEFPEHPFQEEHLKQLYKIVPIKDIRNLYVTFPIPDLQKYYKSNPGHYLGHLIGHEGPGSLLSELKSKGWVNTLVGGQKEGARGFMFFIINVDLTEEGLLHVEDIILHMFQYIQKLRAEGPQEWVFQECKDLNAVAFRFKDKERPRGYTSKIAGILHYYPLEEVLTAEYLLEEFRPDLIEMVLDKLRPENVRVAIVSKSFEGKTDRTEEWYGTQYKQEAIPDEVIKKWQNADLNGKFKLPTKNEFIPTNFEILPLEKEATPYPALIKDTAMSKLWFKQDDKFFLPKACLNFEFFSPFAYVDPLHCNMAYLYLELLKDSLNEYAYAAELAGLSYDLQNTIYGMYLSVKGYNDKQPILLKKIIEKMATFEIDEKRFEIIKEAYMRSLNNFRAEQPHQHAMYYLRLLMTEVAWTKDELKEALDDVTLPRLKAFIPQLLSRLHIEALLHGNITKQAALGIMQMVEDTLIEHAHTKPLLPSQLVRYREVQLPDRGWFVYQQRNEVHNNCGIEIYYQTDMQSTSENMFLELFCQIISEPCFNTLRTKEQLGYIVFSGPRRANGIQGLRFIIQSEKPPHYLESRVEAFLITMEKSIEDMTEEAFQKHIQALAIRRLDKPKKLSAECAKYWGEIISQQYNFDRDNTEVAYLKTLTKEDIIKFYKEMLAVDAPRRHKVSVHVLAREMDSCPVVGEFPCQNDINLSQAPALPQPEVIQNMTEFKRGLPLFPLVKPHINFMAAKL
CR mimetic SO: reduction of superoxide in aged yeast, primary screen, HTS | S. cerevisiae aged cells, superoxide DHE fluorescence; active compounds read low | superoxide response (% of plate mean), % at 10 µM | 330,000 compounds, 0.18% hits;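 active = superoxide response under a set limit, about three screen SD below normal, cut at about 65% in these data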;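 also: yeast aged for seven days with compound at 30 °C before DHE staining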
TbMetRS inhib: T. brucei MetRS inhibitors, primary screen, biochemical, luminescence | methionyl-tRNA synthetase (Trypanosoma brucei brucei) | purified T. brucei MetRS, ATP depletion, Kinase-Glo luminescence | inhibition, % at 11.9 µM | 360,000 compounds, 0.4% hits;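 active = inhibition above a per-plate cutoff of the control wells' mean inhibition plus 3 SD, cut at about 5.5% in these data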
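Measured by: Kinase-Glo luciferase luminescence reporting remaining unconsumed ATP. Material: purified T. brucei MetRS enzyme. Doses: 11.9 µM compound single dose, 0.9% DMSO. Medium: HEPES buffer containing pyrophosphatase, BSA, spermine, DTT. Times: 15 min preincubation, 2 h reaction, all 25 °C. Reagent: methionine, ATP and bulk E. coli tRNA.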
Efflux pump mplx: inhibitors of Candida efflux pumps in yeast, primary screen, S. cerevisiae, Nile Red, multiplex. 330,000 compounds, 0.44% hits. AID 485275, 2010. inhibition, % at 10 µM. S. cerevisiae Candida pump triplex;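 active = plate passing quality check with inhibition over a set limit, or well fluorescence over plate mean plus 4 SD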;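 also: Nile Red retained in pooled yeast measured as flow cytometry median fluorescence; higher means more Nile Red kept so more efflux inhibition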
IDE inh: human IDE inhibitors in live cells, primary screen, fluorescence polarization, HEK cells, FAbetaB substrate; inhibition, % at 5.59 µM; FAbetaB cleavage; AID 434962, 2010; 320,000 compounds, 0.41% hits;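 active = percent inhibition above the average of all tested compounds plus 3 SD, set per screening campaign, cut at about 16% in these data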;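 also: IDE supplied by intact live HEK cells; FP after avidin binding of uncleaved biotin substrate so inhibition keeps polarization high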
HDAC3 inhib: HDAC3 deacetylase inhibitors, primary screen, biochemical, fluorescence, cell-free homogeneous; Histone deacetylase 3 (Homo sapiens), O15379; 320,000 compounds, 0.15% hits; inhibition, % at 8.3 µM; recombinant HDAC3, fluorogenic peptide/trypsin coupled; in the data active = inhibition above about 26%, passing the limit was not always enough
TbMetRS confirm: T. brucei MetRS inhibitors, confirmation, biochemical, luminescence; T. brucei MetRS enzyme, luminescence (ATP depletion); AID 624412, 2012; shares compounds with TbMetRS inhib; inhibition, % at 11.9 µM; 1,400 compounds, 93% hits; in the data active = inhibition above about 7%
Jurkat cytotox: Jurkat T cell cytotoxicity, cytotoxicity control for T. brucei MetRS inhibitor project, luminescence, high throughput; 1,400 compounds, 12% hits; inhibition, % at 8.3 µM; Jurkat cells viability, ATP luminescence; shares compounds with TbMetRS inhib; in the data active = inhibition above about 15%
TbMetRS FP orth: T. brucei MetRS inhibitors, orthogonal assay for T. brucei MetRS inhibitor project, biochemical, fluorescence polarization. shares compounds with TbMetRS inhib. purified T. brucei MetRS. inhibition, % at 11.9 µM. 1,400 compounds, 44% hits. AID 651607, 2012; in the data active = inhibition above about 17%
Numbers stand for hits.

COc1ccc(OCCC(=O)OCC(=O)Nc2ccc(Br)cc2)cc1 was read as IDE cell activ inactive, CR mimetic SO inactive, TbMetRS inhib 17, Efflux pump mplx inactive, IDE inh inactive, HDAC3 inhib inactive, TbMetRS confirm 18, Jurkat cytotox inactive and TbMetRS FP orth inactive.
N#C/C(=C/c1ccc(C(=O)O)cc1)C(=O)NCc1ccccc1 was read as IDE cell activ inactive, CR mimetic SO inactive, TbMetRS inhib inactive, Efflux pump mplx inactive, IDE inh inactive and HDAC3 inhib inactive.
For O=C(Nc1ccc(F)cc1)c1ccc(-n2cncn2)c([N+](=O)[O-])c1 the results were IDE cell activ inactive, CR mimetic SO inactive, TbMetRS inhib 33.5, Efflux pump mplx inactive, IDE inh inactive, HDAC3 inhib inactive, TbMetRS confirm 47.8, Jurkat cytotox 21.5 and TbMetRS FP orth 27.7.
`CCOC(=O)C(/C=C(\C#N)C(=O)OCC)=C(/N)N1CCN(c2ccccc2)CC1` gave IDE cell activ inactive, CR mimetic SO inactive, TbMetRS inhib 40.5, Efflux pump mplx inactive, IDE inh inactive, HDAC3 inhib inactive, TbMetRS confirm 57.6, Jurkat cytotox inactive and TbMetRS FP orth 28.3.
Screening CCC(C)c1ccc(NC(=O)Nc2cnccn2)cc1 (stereo unspecified) returned IDE cell activ inactive, CR mimetic SO inactive, TbMetRS inhib inactive, Efflux pump mplx inactive, IDE inh inactive and HDAC3 inhib inactive.
Screening O=C(COc1cccc(-n2cnnn2)c1)Nc1ccccc1 returned IDE cell activ inactive, CR mimetic SO inactive, TbMetRS inhib 11, Efflux pump mplx inactive, IDE inh inactive, HDAC3 inhib inactive, TbMetRS confirm 19, Jurkat cytotox inactive and TbMetRS FP orth 17.
Screening CS(=O)(=O)n1nc(-c2ccc(Cl)cc2)nc1SCc1ccccc1 returned IDE cell activ inactive, CR mimetic SO inactive, TbMetRS inhib 6.7, Efflux pump mplx inactive, IDE inh inactive, HDAC3 inhib inactive, TbMetRS confirm inactive, Jurkat cytotox inactive and TbMetRS FP orth inactive.
Screening COc1ccc(NC(=O)COC(=O)CCCOc2ccc(Cl)cc2Cl)cc1 returned IDE cell activ inactive, CR mimetic SO inactive, TbMetRS inhib 7.0, Efflux pump mplx inactive, IDE inh inactive, HDAC3 inhib inactive, TbMetRS confirm 17.2, Jurkat cytotox inactive and TbMetRS FP orth 23.0.
`Brc1ccc(-c2ccc(/C=N/Nc3nc4ccccc4[nH]3)o2)cc1` gave IDE cell activ inactive, CR mimetic SO inactive, TbMetRS inhib 11.0, Efflux pump mplx inactive, IDE inh inactive, HDAC3 inhib inactive, TbMetRS confirm 7.9, Jurkat cytotox inactive and TbMetRS FP orth 20.4.
`Cc1cc(C)c(NC(=O)C2CC3CCC2C3)c(C)c1` (stereo unspecified) gave IDE cell activ inactive, CR mimetic SO inactive, TbMetRS inhib inactive, Efflux pump mplx inactive, IDE inh inactive and HDAC3 inhib inactive.
For O=C(O)C1SCCN1S(=O)(=O)c1ccc(N=NN2CCOCC2)cc1 (stereo unspecified) the results were IDE cell activ inactive, CR mimetic SO inactive, TbMetRS inhib inactive, Efflux pump mplx inactive, IDE inh inactive and HDAC3 inhib inactive.
`CCOC(=O)c1cn(CC(=O)Nc2cccc(F)c2)nn1` gave IDE cell activ inactive, CR mimetic SO inactive, TbMetRS inhib inactive, Efflux pump mplx inactive, IDE inh inactive and HDAC3 inhib inactive.
`COc1ccc(N2CCN(C(=O)CCCCn3c(=O)[nH]c4ccsc4c3=O)CC2)cc1` gave IDE cell activ inactive, CR mimetic SO inactive, TbMetRS inhib 6.7, Efflux pump mplx inactive, IDE inh inactive, HDAC3 inhib inactive, TbMetRS confirm 13, Jurkat cytotox inactive and TbMetRS FP orth inactive.
`Cn1c(CCCOc2ccc(Cl)cc2Cl)nnc1SCC(=O)Nc1cccc(F)c1` gave IDE cell activ inactive, CR mimetic SO inactive, TbMetRS inhib 6.8, Efflux pump mplx inactive, IDE inh inactive, HDAC3 inhib inactive, TbMetRS confirm 34, Jurkat cytotox inactive and TbMetRS FP orth 41.
For CCc1nc2ccc(C(=O)Nc3ccc(OC)c(OC)c3)cn2c1N(C)C(=O)Cc1ccccc1 the results were TbMetRS inhib inactive.
`COc1ccc(C2=NN(c3ccc(C=O)cc3)C(c3ccccc3)C2)cc1` (stereo unspecified) gave CR mimetic SO inactive, Efflux pump mplx inactive, IDE inh inactive and HDAC3 inhib inactive.
`Cc1ccccc1NC(=O)NNC(=O)CCc1ccccc1` gave IDE cell activ inactive, CR mimetic SO inactive, TbMetRS inhib inactive, Efflux pump mplx inactive, IDE inh inactive and HDAC3 inhib inactive.
Screening O=C(CCSc1ccc(Br)cc1)Nc1cccnc1 returned IDE cell activ inactive, CR mimetic SO inactive, TbMetRS inhib 6.4, Efflux pump mplx inactive, IDE inh inactive, HDAC3 inhib inactive, TbMetRS confirm 10.8, Jurkat cytotox inactive and TbMetRS FP orth inactive.
For O=S(=O)(c1cc(F)ccc1F)N1CCN(C2CCCCC2)CC1 the results were IDE cell activ inactive, CR mimetic SO inactive, TbMetRS inhib inactive, Efflux pump mplx inactive, IDE inh inactive and HDAC3 inhib inactive.
Screening O=C(Nc1cccc(-c2nc3ccccc3[nH]2)c1)c1ccco1 returned IDE cell activ inactive, CR mimetic SO inactive, TbMetRS inhib 5.7, Efflux pump mplx inactive, IDE inh inactive, HDAC3 inhib inactive, TbMetRS confirm 8.8, Jurkat cytotox inactive and TbMetRS FP orth inactive.
For COc1ccc(N2CCN(C(=O)CCCn3c(=O)[nH]c4ccsc4c3=O)CC2)cc1 the results were IDE cell activ inactive, CR mimetic SO inactive, TbMetRS inhib inactive, Efflux pump mplx inactive, IDE inh inactive and HDAC3 inhib inactive.
CCN1/C(=C\c2ccc3cc(C)ccc3[n+]2CC)Sc2cc(C)c(C)cc21 was read as IDE cell activ inactive and TbMetRS inhib inactive.
OC(c1cc(Cl)cc(Cl)c1)c1ncc(-c2ccccc2F)[nH]1 (stereo unspecified) was read as TbMetRS inhib 30, TbMetRS confirm 67, Jurkat cytotox inactive and TbMetRS FP orth 43.
